Screens (PubChem)
The list is not random: actives were taken first. Their share in the collection is about 1.7%.
SUMO1 PPI mod – modulators of SUMO1 protein-protein interactions, primary screen, biochemical, uHTS | Small ubiquitin-related modifier 1 (Homo sapiens), P63165 | SUMO1 binding to a labelled peptide, TR-FRET, 1 h | inhibition, % at 20 µM | actives 0.33% (n = 360,000) | AID 602429, 2012; in the data active means inhibition above about 37%
Scp1 inh – Scp-1 phosphatase inhibitors, primary screen, biochemical, colorimetric, uHTS | actives 0.88% (n = 340,000) | inhibition, % at 20 µM | Recombinant Scp1, phosphopeptide, malachite green phosphate absorbance | Carboxy-terminal domain RNA polymerase II polypeptide A small phosphatase 1 (Homo …;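 active means inhibition above about 50% at 20 µM, limit read from the data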;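 further: plate controls were DMSO wells with enzyme for no effect and wells lacking enzyme for full effect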
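assay system = SCP-1 phosphatase catalytic domain, residues 76-261 | buffer or medium = 50 mM Tris acetate pH 5.5, 0.005% Tween-20, 10 mM MgCl2 | incubation = enzyme reaction 45 min at room temperature, colour 5 min, stabilisation 30 min | signal = Phosphate-binding colour reagent, absorbance read at 630 nm | measure = % inhibition at 20 µM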
STEP block – STEP phosphatase inhibitors, primary screen, biochemical, fluorescence intensity, uHTS; Tyrosine-protein phosphatase non-receptor type 5 (Homo sapiens), P54829; recombinant STEP, OMFP fluorogenic substrate; inhibition, % at 20 µM; actives 0.25% (n = 360,000);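 active means inhibition at 20 µM, scaled per plate between control wells, above about 37%, limit read from the data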;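 further: 0% = DMSO with enzyme and substrate and 100% = substrate only without enzyme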
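Assay system: isolated STEP enzyme. Buffer or medium: pH 6.0 Bis-Tris with DTT and Tween 20. Also added: fluorogenic phosphatase substrate OMFP at 25 µM final. Dosing: 20 µM, 1% DMSO. Timing: 20 min reaction, room temperature, in the dark. Measured by: fluorescence intensity, excitation 480 nm, emission 540 nm. Evaluation: normalized % inhibition.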
LMPTP inh – LMPTP phosphatase inhibitors, primary screen, biochemical, fluorescence intensity, uHTS | Low molecular weight phosphotyrosine protein phosphatase (Homo sapiens), P24666 | recombinant LMPTP-A, OMFP fluorogenic substrate | inhibition, % at 20 µM | actives 0.22% (n = 360,000) | AID 651560, 2012;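 active means compounds that cut the enzyme signal by at least half of the control window in the single-dose screen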;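 further: plate controls were DMSO wells with enzyme plus substrate for no effect and substrate without enzyme for full effect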
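Test system – LMPTP-A phosphatase enzyme · Quantity – 0.625 nM LMPTP-A final · Reagent – OMFP substrate, 400 µM final · Dosing – one test concentration per compound, 20 µM, with 3% DMSO overall · Timing – 50 min enzyme reaction at room temperature, protected from light · Detection – fluorescence intensity · Controls – substrate-only low control, DMSO enzyme-plus-substrate high control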
DNMT1 inh – human DNMT1 methyltransferase inhibitors, primary screen, biochemical, molecular beacon, fluorescence, HinP1I cleavage, uHTS. DNA (cytosine-5)-methyltransferase 1 (Homo sapiens), P26358. inhibition (reported as % activation of signal), % at 10 µM. actives 0.83% (n = 360,000). AID 588458, 2011; in the data active means inhibition above about 50%
Target sequence (P26358 504-1616 limits assumed): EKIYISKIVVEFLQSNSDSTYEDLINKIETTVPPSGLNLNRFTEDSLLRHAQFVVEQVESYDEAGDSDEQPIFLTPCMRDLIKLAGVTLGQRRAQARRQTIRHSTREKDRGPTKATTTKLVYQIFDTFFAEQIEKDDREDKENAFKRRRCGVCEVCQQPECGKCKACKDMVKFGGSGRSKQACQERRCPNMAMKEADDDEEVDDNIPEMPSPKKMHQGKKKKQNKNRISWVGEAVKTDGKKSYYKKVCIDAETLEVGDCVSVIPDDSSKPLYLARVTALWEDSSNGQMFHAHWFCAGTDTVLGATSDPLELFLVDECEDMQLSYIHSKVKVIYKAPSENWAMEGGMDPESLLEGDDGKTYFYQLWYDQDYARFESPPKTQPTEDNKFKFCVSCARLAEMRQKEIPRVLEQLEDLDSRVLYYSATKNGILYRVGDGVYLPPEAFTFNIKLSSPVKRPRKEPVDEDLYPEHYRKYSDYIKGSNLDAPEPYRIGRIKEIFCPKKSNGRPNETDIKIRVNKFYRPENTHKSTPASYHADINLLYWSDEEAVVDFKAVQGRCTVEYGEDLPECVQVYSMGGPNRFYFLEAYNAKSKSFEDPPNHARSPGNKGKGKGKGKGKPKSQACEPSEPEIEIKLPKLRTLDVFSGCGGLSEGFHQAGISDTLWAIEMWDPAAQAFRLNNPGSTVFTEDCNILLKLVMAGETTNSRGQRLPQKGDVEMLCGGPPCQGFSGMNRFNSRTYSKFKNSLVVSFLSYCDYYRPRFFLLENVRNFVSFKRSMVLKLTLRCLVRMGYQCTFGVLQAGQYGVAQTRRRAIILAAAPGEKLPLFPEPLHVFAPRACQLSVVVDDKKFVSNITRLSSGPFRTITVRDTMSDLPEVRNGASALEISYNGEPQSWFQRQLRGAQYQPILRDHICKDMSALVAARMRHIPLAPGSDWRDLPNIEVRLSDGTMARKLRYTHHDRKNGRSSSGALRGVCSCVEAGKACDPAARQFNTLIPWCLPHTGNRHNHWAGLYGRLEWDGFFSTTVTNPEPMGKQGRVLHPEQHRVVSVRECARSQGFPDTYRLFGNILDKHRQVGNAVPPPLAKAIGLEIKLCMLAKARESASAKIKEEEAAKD
Beacon interf DR – spectral interference with molecular beacon fluorescence, dose response, artefact control for DNMT1 inhibitor project, biochemical, fluorescent molecular beacon; AID 602382, 2012; 200 tested, under 10 active; shares compounds with DNMT1 inh; IC50, µM; spectral interference counter-screen; call rule not given here
DNMT1 inh conf – DNMT1 methyltransferase inhibitor retest, confirmation, biochemical, molecular beacon, fluorescence, single concentration; shares compounds with DNMT1 inh; DNMT1 molecular beacon HinP1I cleavage; inhibition, % at 10 µM; actives 8% (n = 2,300); AID 602385, 2012;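 active means average inhibition of at least 30% in the single-concentration confirmation test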
Beacon interf – shows spectral interference in the DNMT1 beacon assay; shares compounds with DNMT1 inh; DNMT1 molecular beacon spectral interference counterscreen, fluorescence 485/520; actives 1% (n = 2,300); activation (fluorescence interference), % at 10 µM;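 active means activation of at least 30% at 10 µM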;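 further: DNMT1 catalytic domain with a HinP1I cleavage step and a FAM/dabcyl DNA beacon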
The depositor's hits bear a star; · = no result shown.

SMILES	SUMO1 PPI mod	Scp1 inh	STEP block	LMPTP inh	DNMT1 inh	DNMT1 inh conf	Beacon interf	others
O=C(Nc1ccc(N2CCCC2)cc1)c1cc2ccccc2o1	-26.7	0.1	0.6	26.3	64.6*	4.0	-1.6
Cc1ccc(S(=O)(=O)N2CCOCC2)cc1C(=O)Nc1ccncc1	-2.7	-4.3	1.4	-0.9	-3.7	·	·
COc1ccccc1-c1nnc2sc(-c3ccc(N(C)C)cc3)nn12	-10.1	-2.6	2.8	-0.5	-4.0	·	·
C=CCSC1=N/C(=C\c2cc(OC)c3c(c2)OCO3)C(=O)S1	2.7	-6.4	-2.3	10.0	73.7*	16.9	9.2
Cc1cc(Cl)ccc1OCC(=O)Nc1cccc(S(=O)(=O)NC2=NCCCCC2)c1	6.9	1.6	-2.5	0.7	95.2*	3.1	1.9
O=C(Cc1cccs1)Nc1nnc(CCc2ccccc2)s1	-3.1	0.3	-1.4	0.9	2.4	·	·
CC(/C=C1\N=C(SCc2ccccc2)SC1=O)=C\c1ccccc1	0.0	3.2	6.2	1.7	80.0*	1.4	-0.5
CC(C)c1ccccc1NC(=O)COC(=O)CCN1C(=O)/C(=C\C=C\c2ccccc2)SC1=S	-2.3	-7.0	2.8	4.3	-3.3	·	·
CC(=O)c1cccc(NC(=O)CN2C(=O)C3C4C=CC(C4)C3C2=O)c1 (centres undefined)	-2.4	0.2	-2.8	0.4	50.1*	0.8	1.4
O=C(NCCCO)c1ccc2nc(-c3ccco3)c(-c3ccco3)nc2c1	45.0*	21.7	7.6	0.2	49.3	2.5	0.8
CC1(C(=O)Nc2ccc3nc[nH]c3c2)CCN1C(=O)C/C=C/c1ccccc1 (centres undefined)	6.9	·	-2.8	-0.2	4.3	·	·
C=C1C[C@@H]2C[C@@H]2CN(S(=O)(=O)c2ccc(C)cc2)[C@@H]1c1ccco1	6.3	·	·	-0.5	·	·	·
CCOC(=O)C1=CCN(S(=O)(=O)c2ccccc2C)C1c1cccc(Br)c1 (centres undefined)	9.4	·	-5.0	0.6	-5.6	·	·
COc1cccc(CN2C(=NC(=O)C3CCCO3)SC3CS(=O)(=O)CC32)c1 (centres undefined)	-0.9	·	3.7	-2.3	3.5	·	·
CN(C)CCNC(=O)c1sc2nc(-c3ccccc3)cc(C(F)(F)F)c2c1N	-32.9	-5.0	3.1	-4.4	-2.3	·	·
CCc1ccc(S(=O)(=O)/N=C2\C=C(Nc3ccc(C(=O)O)cc3)C(=O)c3ccccc32)cc1	21.1	-12.4	0.8	3.0	41.2	·	·
O=C(Nc1cccc(N2CCCC2)c1)c1cccs1	6.7	-8.0	1.1	17.4	59.4*	2.7	5.3
COc1ccccc1/C=C/C=N/NC(=O)c1cc(-c2ccco2)[nH]n1	21.5	-0.7	-1.4	67.4*	61.4*	13.5	1.7
CCOC(=O)N1CCC(NC(=O)c2ccc3c(c2)N=C(C)c2c(C)ccc(C)c2S3)CC1	-3.2	-4.5	0.9	1.7	-5.4	·	·
CCCCC(=O)Nc1ccc(N2CCCC2)cc1	-7.4	-3.6	4.0	9.3	76.9*	1.4	3.1
COc1cc(/C=C(/C#N)c2nc3ccccc3[nH]2)ccc1OCC(=O)Nc1ccccc1C	1.3	-7.7	0.0	3.5	52.0*	-0.8	-0.6
Cc1ccnc(NC(=O)CCC(=O)N(CC(=O)NCc2ccc(F)cc2)c2ccc(F)cc2)c1	-2.6	-3.1	-3.3	-0.8	73.0*	5.6	7.2
